Key:
[1] = folding enthalpy; higher = less favourable; fluorescence melt of hairpins on a sequencing array, two-state fit; conditions: sodium 0.088 M
Procedure, shortened: (§1)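 Bootstrapped two-state fits yielded melting temperature and folding enthalpy for library hairpins. Cy3 fluorescence, with annealed Cy3 and quencher oligos, was imaged on a sequenced MiSeq flow cell in 50 mM Na-HEPES pH 8.0, 25 mM NaCl in 2.5 °C steps up to 60 °C, and normalised to pre-quench Cy3 and to control constructs. Four replicates were combined by inverse variance, and fitted temperatures were raised by 9.35 °C to match UV melts.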

[2] = melting temperature; fluorescence melt of hairpins on a sequencing array, two-state fit, raised by 9.35 °C to match UV melts; conditions: sodium 0.088 M
Procedure, shortened: as §1

Sequence	folding enthalpy [1] [kcal/mol]	Tm [2] [°C]
GCGTCTGCACGC ((((....))))	-17.6	52.5
GCGTCTGGAAACAGGTGC ((..(((....)))..))	-28.3	41.8
GCGTCTTACGC ((((...))))	-21.1	62.5
GCGTCTTGACGC ((((....))))	-34.4	69.1
GCGTGAACACGC ((((....))))	-20.9	68
GCGTGACGAAAGTCCCGC (((.(((....))).)))	-21.9	59.8
GCGTGACGAAAGTCCGC (((.(((....))))))	-32.2	65
GCGTGAGAACGC ((((....))))	-18.9	64.2
GCGTGAGCACGC ((((....))))	-12.7	62.6
GCGTGATAACGC ((((....))))	-26.9	69.3
GCGTGATCACGC ((((....))))	-35.6	59.1
GCGTGATTACGC ((((....))))	-22.2	52.5
GCGTGCCACGC ((((...))))	-21.3	57.9
GCGTGCCCGAAAGGGCGC (((..(((....))))))	-7.85	55.5
GCGTGCCGAAAGGCCCGC (((.(((....))).)))	-21.6	68.9
GCGTGCCGACGC ((((....))))	-19.3	60.1
GCGTGCGAAAGCAAACGC ((((((....)))..)))	-29.6	60.2
GCGTGCGAAAGCATCGC ((((((....))).)))	-30.9	67.2
GCGTGGAGACGC ((((....))))	-18.2	55.6
GCGTGGCGAAAGCAGCGC (((..((....))..)))	-33.8	67.9
GCGTGGCGAAAGCCCAGC ((..(((....)))..))	-18.3	56.2
GCGTGGCGAAAGCCGAGC ((..(((....)))..))	-25.8	66.4
GCGTGGCGAAAGCCGTGC ((..(((....)))..))	-19.2	57.4
GCGTGGCGAAAGCGATGC ((.(.((....)).).))	-25.3	55.7

Sequence	folding enthalpy [1] [kcal/mol]	Tm [2] [°C]
GCGTGGGCGAAAGCCCGC (((..(((....))))))	-9.77	57.7
GCGTGGGGAAACCCACAC (.(((((....))))).)	-11.6	46.9
GCGTGGGGAAACCCGTGC ((..(((....)))..))	-26.1	46.2
GCGTGGGGAAACCTACGC ((((.((....)).))))	-41.3	58.7
GCGTGGGGAAACTCACGC (((((.(....).)))))	-42.9	61.4
GCGTGGGTACGC ((((....))))	-23.9	53.9
GCGTGTACACGC ((((....))))	-28.5	67.6
GCGTGTCACGC ((((...))))	-31.1	57.7
GCGTGTGACGC ((((...))))	-23.8	53.4
GCGTGTGGAAACATGCGC (((..((....))..)))	-35.2	60.9
GCGTGTGTACGC ((((....))))	-25.7	53.3
GCGTGTTCGAAAGAACGC (((..(((....))))))	-14.7	50.5
GCGTTACGAAAGTACCGC (((.(((....))).)))	-31.3	53.7
GCGTTACGAAAGTACGC (((.(((....))))))	-32.2	61.1
GCGTTACGAAAGTAGCGC (((.(((....))).)))	-39.7	64.4
GCGTTACGAAAGTATCGC (((.(((....))).)))	-47.6	55.2
GCGTTATACGC ((((...))))	-20.4	61.3
GCGTTATCACGC ((((....))))	-22.5	50.6
GCGTTATGACGC ((((....))))	-25	56.2
GCGTTCAACGC ((((...))))	-23.1	56.8
GCGTTCATACGC ((((....))))	-21.7	54.7
GCGTTCCTACGC ((((....))))	-25.2	57.9
GCGTTCGAAAGAAACGC ((((((....))).)))	-35.3	56.1
GCGTTCGAAAGAAATCGC ((((((....)))..)))	-25	35.2

Sequence	folding enthalpy [1] [kcal/mol]	Tm [2] [°C]
GCGTTCGAAAGAACACGC ((((((....)))..)))	-22.1	50.5
GCGTTCGAAAGAATCCGC ((((((....)))..)))	-22	35.3
GCGTTCGAAAGAATCGC ((((((....))).)))	-33.5	50.2
GCGTTCGGAAACGAATGC ((.((((....)))).))	-42.1	58.7
GCGTTCGGAAACGAGCGC (((.(((....))).)))	-33.6	66
GCGTTCTGACGC ((((....))))	-25.1	55.3
GCGTTGCCACGC ((((....))))	-14.3	53.8
GCGTTGCGAAAGCAAAGC ((.((((....)))).))	-30.4	66
GCGTTGCGAAAGCATTGC ((..(((....)))..))	-17.7	43.5
GCGTTGCGAAAGCCATGC ((.(.((....)).).))	-25.4	40.2
GCGTTGCGAAAGCGATGC ((.(.((....)).).))	-21.9	57.6
GCGTTGCGAAAGCGTCGC (((..((....))..)))	-20.8	63.6
GCGTTGCGAAAGCTCCGC (((..((....))..)))	-17.9	54.6
GCGTTGGAACGC ((((....))))	-16.5	52.4
GCGTTGGACGC ((((...))))	-19.5	52.7
GCGTTGGGAAACCAGCGC (((.(((....))).)))	-45.2	58.3
GCGTTGGGAAACCGACGC ((((.((....)).))))	-40.3	64
GCGTTGTTACGC ((((....))))	-23.2	54.3
GCGTTTAACGC ((((...))))	-21.4	56.6
GCGTTTACGAAAGTACGC (((..(((....))))))	-24.4	47.9
GCGTTTGGAAACAAATGC ((.((((....)))).))	-47.9	51.7
GCGTTTGGAAACAGACGC ((((.((....)).))))	-39.4	52.7
GCTAAAGGAAACTTTGGC ((.((((....)))).))	-30.4	41.1
GCTAACACGAAAGTGAGC (((..(((....))))))	-20.2	39.4

Sequence	folding enthalpy [1] [kcal/mol]	Tm [2] [°C]
GCTAACGAAAGTTAAGC ((((((....))).)))	-27.1	46.2
GCTAACGAAAGTTACAGC ((((((....)))..)))	-18.3	35.1
GCTAACGAAAGTTCGAGC ((((((....)))..)))	-14.9	32.5
GCTAACGAAAGTTGGAGC ((((((....)))..)))	-19.9	33.1
GCTAACGGAAACGTTAGC (((((((....)))))))	-47.9	66.2
GCTAAGCCGAAAGGCAGC (((..(((....))))))	-18.6	50
GCTAAGCGAAAGCCAAGC (((..((....))..)))	-20.3	38
GCTAAGCGAAAGCGCAGC (((..((....))..)))	-30.2	66.5
GCTAAGCGAAAGCTACGC ((..(((....)))..))	-13.2	39.2
GCTAAGGAAACTTAGC ((((((....))))))	-24.6	52
GCTAAGGCGAAAGCCAGC (((..(((....))))))	-16	48.6
GCTACACGAAAGTGGAGC (((.(((....))).)))	-43.5	67
GCTACAGGAAACCGTAGC (((((.(....).)))))	-31.6	47.7
GCTACAGGAAACTATAGC ((((.((....)).))))	-12.1	31.7
GCTACCGAAAGGTAAGC ((((((....))).)))	-35	53.2
GCTACCGAAAGGTGAGC ((((((....))).)))	-23.3	51
GCTACCGAAAGGTGGAGC ((((((....)))..)))	-15.3	41.3
GCTACCGAAAGGTGTAGC ((((((....)))..)))	-21.7	47.1
GCTACCGGAAACGATAGC ((((.((....)).))))	-31.6	43.7
GCTACGCCGAAAGGCAGC (((..(((....))))))	-11.9	42.3
GCTACGCGAAAGCACAGC (((..((....))..)))	-21.2	46.5
GCTACGCGAAAGCGTCGC ((.((((....)))).))	-19.3	57.7
GCTACGCGAAAGCGTTGC ((.((((....)))).))	-27.2	65
GCTACGGGAAACCGTAGC (((((((....)))))))	-38.1	68.8

— the array DNA melting data of Ke et al. (doi:10.1101/2024.01.08.574731)
